Results taken from ChEMBL document CHEMBL2150931, “Design, synthesis, and biological activity of a novel series of human sirtuin-2-selective inhibitors” (J Med Chem, 2012).
Calls of active or inactive are those of the source. No cut-off for these calls is given here.

How the values were obtained:
[1] = molecular target: T1, Histone deacetylase 11 (Homo sapiens, UniProt Q96DB2); assay: Inhibition of HDAC11
T1 sequence (Q96DB2 whole entry): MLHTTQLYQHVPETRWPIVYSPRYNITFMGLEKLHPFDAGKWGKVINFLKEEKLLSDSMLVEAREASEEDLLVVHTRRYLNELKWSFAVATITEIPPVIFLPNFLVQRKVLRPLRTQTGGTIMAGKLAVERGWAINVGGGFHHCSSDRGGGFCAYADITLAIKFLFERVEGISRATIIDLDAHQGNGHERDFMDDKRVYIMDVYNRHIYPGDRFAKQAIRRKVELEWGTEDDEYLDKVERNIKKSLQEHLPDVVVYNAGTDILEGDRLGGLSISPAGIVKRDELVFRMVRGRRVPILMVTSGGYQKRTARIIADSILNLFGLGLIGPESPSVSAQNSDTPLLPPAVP

[2] = molecular target: T2, Histone deacetylase 7 (Homo sapiens, UniProt Q8WUI4); assay: Inhibition of HDAC7
T2 sequence (Q8WUI4 whole entry): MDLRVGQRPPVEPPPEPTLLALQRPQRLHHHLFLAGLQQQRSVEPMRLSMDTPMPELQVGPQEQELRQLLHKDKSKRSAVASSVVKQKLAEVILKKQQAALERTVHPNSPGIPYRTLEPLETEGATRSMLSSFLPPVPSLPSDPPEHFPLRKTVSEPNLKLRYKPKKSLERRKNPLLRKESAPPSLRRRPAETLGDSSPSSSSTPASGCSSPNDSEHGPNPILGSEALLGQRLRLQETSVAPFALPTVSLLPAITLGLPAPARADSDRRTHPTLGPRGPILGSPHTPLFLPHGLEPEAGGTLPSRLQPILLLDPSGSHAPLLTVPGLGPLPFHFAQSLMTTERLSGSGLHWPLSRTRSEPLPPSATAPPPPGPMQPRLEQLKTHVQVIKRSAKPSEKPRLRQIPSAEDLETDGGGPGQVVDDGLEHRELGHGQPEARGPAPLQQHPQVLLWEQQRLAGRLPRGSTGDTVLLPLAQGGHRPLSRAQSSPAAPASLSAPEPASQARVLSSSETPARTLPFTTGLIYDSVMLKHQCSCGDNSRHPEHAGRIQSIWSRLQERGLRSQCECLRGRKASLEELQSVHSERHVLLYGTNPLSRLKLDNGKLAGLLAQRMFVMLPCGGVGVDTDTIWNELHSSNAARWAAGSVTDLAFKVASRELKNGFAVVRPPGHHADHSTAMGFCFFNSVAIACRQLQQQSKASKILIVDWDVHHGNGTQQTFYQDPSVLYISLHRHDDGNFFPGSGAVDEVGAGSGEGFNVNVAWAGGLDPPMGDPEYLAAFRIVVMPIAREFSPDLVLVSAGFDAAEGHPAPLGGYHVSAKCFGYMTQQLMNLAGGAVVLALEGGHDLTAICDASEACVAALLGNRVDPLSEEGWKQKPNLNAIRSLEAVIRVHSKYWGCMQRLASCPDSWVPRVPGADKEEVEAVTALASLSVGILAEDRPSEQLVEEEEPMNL

[3] = molecular target: Cytochrome P450 3A4 (Homo sapiens, UniProt P08684); assay: Inhibition of CYP3A4; type: ADME
Cytochrome P450 3A4, sequence (P08684 whole entry): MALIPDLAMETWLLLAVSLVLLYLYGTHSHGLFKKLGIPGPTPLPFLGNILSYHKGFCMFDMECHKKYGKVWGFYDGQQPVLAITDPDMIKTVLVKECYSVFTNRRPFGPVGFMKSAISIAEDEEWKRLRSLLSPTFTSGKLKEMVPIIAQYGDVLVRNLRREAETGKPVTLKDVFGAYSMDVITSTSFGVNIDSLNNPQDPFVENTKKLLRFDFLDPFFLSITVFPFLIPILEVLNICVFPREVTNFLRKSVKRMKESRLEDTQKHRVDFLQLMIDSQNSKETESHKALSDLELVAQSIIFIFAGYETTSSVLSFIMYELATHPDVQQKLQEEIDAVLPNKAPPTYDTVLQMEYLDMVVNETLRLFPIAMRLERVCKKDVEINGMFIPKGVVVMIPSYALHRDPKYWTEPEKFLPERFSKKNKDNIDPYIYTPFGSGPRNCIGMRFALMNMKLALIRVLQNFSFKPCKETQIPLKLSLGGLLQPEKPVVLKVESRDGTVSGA

[4] = molecular target: T3, NAD-dependent protein deacetylase sirtuin-2 (Homo sapiens) (UniProt Q8IXJ6); assay: Inhibition of SIRT2 in human HCT116 cells assessed as increase in acetylated alpha-tubulin after 8 hrs by Western blot analysis; type: cell-based; settings: HCT-116
T3 sequence (whole entry): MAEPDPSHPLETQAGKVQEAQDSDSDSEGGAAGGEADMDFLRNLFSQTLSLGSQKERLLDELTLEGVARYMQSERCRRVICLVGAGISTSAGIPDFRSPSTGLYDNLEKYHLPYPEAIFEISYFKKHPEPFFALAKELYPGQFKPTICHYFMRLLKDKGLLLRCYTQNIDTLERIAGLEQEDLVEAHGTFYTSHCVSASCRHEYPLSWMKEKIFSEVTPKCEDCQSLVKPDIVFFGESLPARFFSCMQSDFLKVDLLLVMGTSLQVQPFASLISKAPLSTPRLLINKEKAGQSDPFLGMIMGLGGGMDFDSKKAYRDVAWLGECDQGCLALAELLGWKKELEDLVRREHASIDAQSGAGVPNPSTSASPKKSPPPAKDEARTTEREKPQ
In short: (§1)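 HCT116 cells grown in McCoy's 5A with 10% FBS. 5×10⁵ cells exposed 8 h to compound at 1 or 10 μM, alongside 20 μM etoposide. SDS lysates equalized by Bradford assay and run on 15% SDS-PAGE, then blotted onto nitrocellulose. Blots probed overnight at 4 °C for acetyl-p53, p53, acetyl-α-tubulin and α-tubulin, and detected by ECL. Signal given as acetylated/total protein ratio.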

[5] = molecular target: T4, NAD-dependent protein deacetylase sirtuin-1 (Homo sapiens) (UniProt Q96EB6); assay: Inhibition of SIRT1 in human HCT116 cells assessed as increase in acetylated p53 at 1 to 10 uM after 8 hrs by Western blot analysis; type: cell-based; settings: HCT-116; in short: as §1
T4 sequence (whole entry): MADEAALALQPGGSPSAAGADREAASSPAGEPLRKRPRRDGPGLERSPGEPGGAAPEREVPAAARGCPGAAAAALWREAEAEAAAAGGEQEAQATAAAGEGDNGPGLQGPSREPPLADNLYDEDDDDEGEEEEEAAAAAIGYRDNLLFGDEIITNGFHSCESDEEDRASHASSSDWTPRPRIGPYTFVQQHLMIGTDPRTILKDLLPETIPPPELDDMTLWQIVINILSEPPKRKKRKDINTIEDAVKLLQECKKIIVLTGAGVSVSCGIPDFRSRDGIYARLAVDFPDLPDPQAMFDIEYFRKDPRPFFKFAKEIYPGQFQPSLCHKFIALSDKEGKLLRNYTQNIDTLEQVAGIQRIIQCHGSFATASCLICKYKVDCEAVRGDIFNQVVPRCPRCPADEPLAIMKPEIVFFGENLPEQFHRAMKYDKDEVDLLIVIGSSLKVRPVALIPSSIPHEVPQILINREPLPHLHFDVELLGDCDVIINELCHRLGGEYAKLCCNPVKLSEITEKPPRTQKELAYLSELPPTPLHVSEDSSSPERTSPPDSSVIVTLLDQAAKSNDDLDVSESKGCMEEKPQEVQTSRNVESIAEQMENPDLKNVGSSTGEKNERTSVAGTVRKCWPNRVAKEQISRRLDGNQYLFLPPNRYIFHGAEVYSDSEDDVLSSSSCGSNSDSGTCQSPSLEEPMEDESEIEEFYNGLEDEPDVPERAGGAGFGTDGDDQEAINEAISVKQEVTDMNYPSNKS

[6] = molecular target: Histone deacetylase 9 (Homo sapiens, UniProt Q9UKV0); assay: Inhibition of HDAC9
Histone deacetylase 9, sequence (Q9UKV0 whole entry): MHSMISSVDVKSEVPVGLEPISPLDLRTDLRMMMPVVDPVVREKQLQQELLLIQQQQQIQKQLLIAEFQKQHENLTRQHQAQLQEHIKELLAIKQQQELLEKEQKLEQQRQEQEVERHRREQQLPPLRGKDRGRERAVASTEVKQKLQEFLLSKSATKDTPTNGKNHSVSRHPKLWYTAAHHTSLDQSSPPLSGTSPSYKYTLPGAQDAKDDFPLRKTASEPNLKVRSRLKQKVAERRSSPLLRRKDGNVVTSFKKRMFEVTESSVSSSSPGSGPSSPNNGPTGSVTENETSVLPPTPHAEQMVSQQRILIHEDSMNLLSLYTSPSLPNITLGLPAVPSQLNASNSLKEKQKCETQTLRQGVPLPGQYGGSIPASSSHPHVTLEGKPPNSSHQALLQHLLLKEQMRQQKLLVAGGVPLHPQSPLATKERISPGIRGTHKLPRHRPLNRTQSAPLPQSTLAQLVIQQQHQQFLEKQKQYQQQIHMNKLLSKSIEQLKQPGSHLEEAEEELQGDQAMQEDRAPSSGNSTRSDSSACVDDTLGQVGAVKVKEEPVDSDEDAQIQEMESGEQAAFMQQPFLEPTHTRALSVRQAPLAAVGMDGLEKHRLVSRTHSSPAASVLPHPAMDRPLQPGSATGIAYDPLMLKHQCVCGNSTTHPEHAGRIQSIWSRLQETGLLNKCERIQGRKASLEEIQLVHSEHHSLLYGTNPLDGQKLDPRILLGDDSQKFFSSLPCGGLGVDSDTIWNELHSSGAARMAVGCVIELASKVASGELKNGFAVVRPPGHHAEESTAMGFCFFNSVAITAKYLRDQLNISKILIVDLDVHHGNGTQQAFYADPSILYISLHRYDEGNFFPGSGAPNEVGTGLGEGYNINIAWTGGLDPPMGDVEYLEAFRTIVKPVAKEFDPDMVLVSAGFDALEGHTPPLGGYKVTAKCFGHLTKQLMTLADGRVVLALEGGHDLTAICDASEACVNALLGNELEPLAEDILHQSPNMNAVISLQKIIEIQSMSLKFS

## NC(=O)c1ccccc1Nc1cccc(OCCc2ccccc2)c1
[1]
  IC50: > 30 µM
[2]
  IC50: > 30 µM
[3]
  IC50: > 10 µM
[4]
  inhibition: Dose-dependent effect
[5]
  inhibition: inactive
[6]
  IC50: > 30 µM
